One data set concerns NBL-S. Briefly: 2D growth over time viability. Format: cell-based. The conditions noted are these: 2.5 μM after 8 days. An outline of the steps:
(§1)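 Cells seeded at 500 per well (PATU-8988T: 100 per well) and dosed with test compound or DMSO the next day. Kept at 37 °C, 5% CO2, with medium and compound renewed every 48 h. One plate per time point (days 0, 2, 4, 6, 8); the day 0 plate was read before dosing. Viability measured by CellTiter-Glo luminescence.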

Data set [1] concerns Myc transcriptional activity in HEK293 cells. Put plainly: Myc luciferase reporter assay. Format: cell-based. As to conditions: 2 μM, 48 h, cotransfected Pin1. In short, it runs like this: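 HEK293 cells (DMEM, 10% FBS, 2.5 mM L-glutamine, nonessential amino acids) grown in six-well plates to 80% confluence. Lipofected with 4× E-box-luciferase and Pin1-Flag plasmids plus β-galactosidase as internal control. Compound added at transfection; cells harvested 48 h later. Cells lysed, sonicated and cleared before luciferase read-out.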

For data set [2], the system named is 275 human cancer cell lines. Briefly: PRISM cancer cell viability screening. Format: cell-based. As to conditions: 5-day treatment, 275 cell lines. An outline of the steps:
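Pooled, 24-nucleotide-barcoded cancer cell lines (275 in total) exposed to test compound for 5 days. Eight-point curve in fourfold dilutions from a top concentration of 20 µM.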

Data set [3] concerns germinal center (GC) B cells. Briefly: In vivo germinal center B cell evaluation. As to conditions: IP 40 mg kg^−1 on days 7 and 9 after NP-OVA immunization, day 11. Also on record: species or system mice. In short, it runs like this: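 WT mice immunised with NP-OVA and killed on day 11. Lymph node cells Fc-blocked with anti-CD16/32 (2 µg ml-1, 5–10 min), then stained 20–40 min with B220, FAS and CD38 antibodies. Germinal centre B cells gated as live/single B220+ CD38lo FAShi by flow cytometry. Two-tailed Student's t test.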

The test system of data set [4] is transplanted neuroblastoma cells in zebrafish embryos. Briefly: Zebrafish neuroblastoma allograft transplant model. The conditions noted are these: 100 μM in fish water, 5 days. Format: in vivo. In short, it runs like this:
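Neuroblastoma cells obtained by dicing 4-month-old Tg(dβh:MYCN;dβh:EGFP) fish in PBS and transplanted into embryos. Live fish imaged under identical conditions. Tumour burden quantified as the area of EGFP-fluorescent tumour mass.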

A further data set can be described thus: Thiol reactivity assay. Format: physicochemical. The conditions noted are these: compared with 2; reactivity varied by an order of magnitude.
In the next data set the test system is c-Myc protein levels. Put plainly: c-Myc protein level immunoblot. Format: cell-based.
A further data set has as its system PC3. Briefly: 2D growth over time viability. Format: cell-based. The conditions noted are these: up to 8 days. In short, it runs like this: as §1
Data set [5] concerns radioresistant HeLa cells. Put plainly: Radiosensitization AlamarBlue viability assay. As to conditions: 7.5 Gy IR. Format: cell-based. An outline of the steps: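 HeLa cells seeded at 200 per well. Treated with compound 16 h later, then given 7.5 Gy X-ray 1 h after treatment. AlamarBlue (10% final) added 3 days post-irradiation. Absorbance read at 570 nm, 600 nm reference, 4 days post-irradiation. Background taken from cell-free wells; % survival set against DMSO-treated, nonirradiated controls.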

Another data set deals with WT PATU-8988T cells. Put plainly: 2D growth over time viability. Format: cell-based. As to conditions: 1 μM, 6 and 8 days. In short, it runs like this:
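PATU-8988T cells plated at 100 per well (other lines 500), with one plate per time point (days 0, 2, 4, 6, 8). Treated the day after plating with DMSO or compound and held at 37 °C, 5% CO2. Medium plus fresh compound replaced every 48 h. CellTiter-Glo luminescence read; day 0 read before treatment. Values divided by mean day 0 reading; n = 3 biological replicates.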

Data set [6] relates to IRAK1 Thr209 phosphorylation. Put plainly: IRAK1 Thr209 phosphorylation immunoblot. Format: cell-based. As to conditions: HeLa, 24 h post-IR.
Data set [7] relates to PATU-8988T cells. Put plainly: Cell cycle analysis. Format: cell-based. As to conditions: 2.5 μM, 4 days. In short, it runs like this:
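PATU-8988T cells treated 4 days with DMSO (0.1%), test compound or a non-covalent analogue (each 2.5 µM), with medium replaced on day 3; run in triplicate or more. Pulsed with 10 µM BrdU for 1 h, then fixed in 70% ethanol and denatured in 2 M HCl/0.5% Triton X-100 (30 min, RT). Neutralised with 0.1 M Na2B4O7 pH 8.5 and stained overnight at 4 °C with anti-BrdU-FITC. Counterstained with propidium iodide plus RNase A (each 50 µg ml-1) and analysed by FACS.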

The test system of another data set is IMR90 lung fibroblast. Put plainly: IMR90 lung fibroblast viability. Format: cell-based. As to conditions: IMR90 lung fibroblasts.
Another data set concerns Pin1. Briefly: In vivo Pin1 engagement, spleen competition pulldown. Also on record: species or system mice. As to conditions: 20 mg kg^–1 oral gavage, three doses over 2 days. In short, it runs like this: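 Mice dosed by oral gavage with vehicle or 10 or 20 mg kg-1, three doses over two consecutive days. Spleens harvested 4 h after the last dose, ground and lysed in HEPES pH 7.4/NaCl/glycerol/TCEP/NP-40 buffer with protease inhibitors. Lysate clarified and normalized by BCA to 2.5 µg µl-1. Competition pulldown run with a desthiobiotin-tagged probe analogue.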

The test system of data set [8] is PATU-8988T cells. Put plainly: Apoptosis analysis. Format: cell-based. An outline of the steps:
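PATU-8988T cells treated in triplicate for 6 days with DMSO (0.1%), test compound (1.0 or 2.5 µM) or a non-covalent analogue (2.5 µM), with medium replaced on day 3. Staurosporine (1 µM, 4 h) served as positive control. Cleaved caspase 3 and Pin1 assessed by Western blot. AnnexinV-FITC/7-AAD FACS scored live, early and late apoptotic cells; mean with SD, n=3.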

A short description of data set [9]: Acute toxicity model in mice. Format: in vivo. As to conditions: daily 10, 20 or 40 mg kg^–1 IP for 2 weeks. An outline of the steps: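 Mice, 3 per arm, 14 days: vehicle; 10 mg kg-1 once daily; 20 mg kg-1 every other day; 40 mg kg-1 once daily; 40 mg kg-1 every other day. Given by IP injection in 5% N-methylpyrrolidone, 5% solutol, 20% DMSO. Adverse effects and weight recorded; postmortem examination.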

The test system of data set [10] is PINN1, the worm Pin1 homolog. As to conditions: cited from earlier work.
Another data set relates to PATU-8988T WT Pin1 cells. Put plainly: 3D Matrigel dome antiproliferative assay. Format: cell-based. The conditions noted are these: 1 μM, 9-day treatment. In short, it runs like this: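 1,000 cells per Matrigel dome, one dome per well, left 15 min at 37 °C to solidify. Medium with test compound renewed every 3 days. After 9 days, 3D CellTiter-Glo was added and the plate shaken 1 h at room temperature before reading luminescence. n = 9 biological replicates per condition.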

`CC(C)(C)CN(C(=O)CCl)C1CCS(=O)(=O)C1` (stereo not drawn) [Sulfopin]: the “antiproliferative effect (growth over time)” value with NBL-S was “significant viability effects”. Besides, the “relative luciferase activity (Myc reporter)” value in [1] is recorded as “significant reduction in relative luciferase activity”. In data set [2], the “antiproliferative activity (PRISM)” value is recorded as “limited to no antiproliferative activity” and the “number of cell lines with EC50 <3 μM” value is “nine”. For the same molecule, in data set [3], the “proportion of GC B cells compared to vehicle” value was found to be 1.34 fold. For the same molecule, the “eGFP-labeled tumor mass size” value in data set [4] is reported as “decreased in size”. In the data set “Thiol reactivity assay”, the thiol reactivity entry was “dramatically less reactive”. Further, the c-Myc protein levels entry in the data set with c-Myc protein levels is “increased c-Myc protein levels”. Also, the “antiproliferative effect (growth over time)” value in the data set on PC3 is on record as “only slight effects”. Also, the resensitization to irradiation result in data set [5] is listed as “significantly resensitized them to irradiation in a dose-dependent manner”. The “effect on cellular viability” value with WT PATU-8988T cells was “significant effect on cellular viability after 6 and 8 days”. Further, the “concentration decreasing IRAK1 Thr209 phosphorylation” value in data set [6] was no more than 100 nM. In addition, in the data set on PATU-8988T cells [7], the “cells in G1 phase” value is “increased the number of cells found in G1 phase” and the “cells in S phase” value is reported as “reduced the percentage of cells in S phase”. In addition, the “no toxicity up to (IMR90 viability)” value in the data set on IMR90 lung fibroblast was greater than 25 µM. For the same molecule, in the data set on Pin1, the “in vivo Pin1 engagement in spleen” value is recorded as “Effective Pin1 engagement was observed in three out of three mice”. The Pin1 protein levels result with PATU-8988T cells [8] (5 or 6 days, 1 μM, 2.5 μM, Western blot) is recorded as “Pin1 levels were not changed”. Besides, in the data set with PATU-8988T cells [8] (treatments of up to 6 days, 1 and 2.5 μM), the induction of apoptosis result is “does not induce apoptosis”. The “adverse effects, weight loss” value in data set [9] is given as “No adverse effects or weight loss were recorded”. Moreover, the “inhibition of PINN1 in Caenorhabditis elegans” value in data set [10] is given as “inhibited PINN1”. The “antiproliferative activity in 3D Matrigel domes” value with PATU-8988T WT Pin1 cells is “modest antiproliferative activity”.

(Values after PMC9119696 (Nature chemical biology, 2021).)
